The values that follow come from ChEMBL document CHEMBL1154114, “7-((4-Substituted)piperazin-1-yl) derivatives of ciprofloxacin: synthesis and in vitro biological evaluation as potential antitumor agents” (Bioorg Med Chem, 2009).

pIC50: −log10 of the molar value.

The subject of one data set is PC-3. Nature of the data set: Antitumor activity against human PC3 cells after 5 days by MTT assay. Particulars: PC-3, 120 h. The format is functional, cell-based. Put shortly: (§1)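 Five human cancer lines (prostate PC-3, glioblastoma U373-MG, colorectal LoVo, NSCLC A549, breast MCF-7) plated at 10⁴ to 3×10⁴ cells/mL depending on cell type, allowed 24 h to attach, then cultured 120 h with or without drug at nine concentrations. MTT reduction to formazan read at 570 nm (reference 630 nm).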
Regarding `CCOC(=O)N1CCN(c2cc3c(cc2F)c(=O)c(C(=O)O)cn3C2CC2)CC1`, the pIC50 is 3.41.

As for `CCCCCCCCCCCCCC(=O)N1CCN(c2cc3c(cc2F)c(=O)c(C(=O)O)cn3C2CC2)CC1`, the pIC50 is 4.03.

The molecule `CC(C)(C)C(=O)N1CCN(c2cc3c(cc2F)c(=O)c(C(=O)O)cn3C2CC2)CC1` had a pIC50 of 3.61.

`CCCC(=O)N1CCN(c2cc3c(cc2F)c(=O)c(C(=O)O)cn3C2CC2)CC1` had a pIC50 of 4.07.

On to `CC(=O)OCC(=O)N1CCN(c2cc3c(cc2F)c(=O)c(C(=O)O)cn3C2CC2)CC1`, for which the pIC50 is 3.75.

As for `CCCCCCCCCCCCCC(=O)OCC(=O)N1CCN(c2cc3c(cc2F)c(=O)c(C(=O)O)cn3C2CC2)CC1`, the pIC50 is 3.13.

`CCCCCCCCCCCC(=O)N1CCN(c2cc3c(cc2F)c(=O)c(C(=O)O)cn3C2CC2)CC1` showed a pIC50 of 5.40.

Molecule `CCCCC(=O)N1CCN(c2cc3c(cc2F)c(=O)c(C(=O)O)cn3C2CC2)CC1` showed a pIC50 of 4.14.

For the molecule `O=C(O)c1cn(C2CC2)c2cc(N3CCN(C(=O)Cc4ccccc4)CC3)c(F)cc2c1=O`, the negative logarithm of the IC50 (pIC50) is 3.61.

Turning to `CCCCCCC(=O)N1CCN(c2cc3c(cc2F)c(=O)c(C(=O)O)cn3C2CC2)CC1`, the pIC50 is 3.11.

The molecule `CCCCCCCCC(=O)N1CCN(c2cc3c(cc2F)c(=O)c(C(=O)O)cn3C2CC2)CC1` had a pIC50 of 5.15.

Regarding `O=C(O)c1cn(C2CC2)c2cc(N3CCN(C(=O)CO)CC3)c(F)cc2c1=O`, the pIC50 was 3.36.

Regarding `CCCCCCCCCCOC(=O)N1CCN(c2cc3c(cc2F)c(=O)c(C(=O)O)cn3C2CC2)CC1`, the pIC50 is 4.62.

Test system in another data set: not listed separately
Nature of the data set: Toxicity in ip dosed B6D2F1 mouse assessed as maximum tolerated dose after 28 days. In kind it is organism-based. Particulars: in vivo. In outline: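 Healthy mice, three per group, each given a single ip dose and observed for up to 28 days. The MTD index is the highest single dose given without causing any deaths in the group.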
Turning to `CCOC(=O)N1CCN(c2cc3c(cc2F)c(=O)c(C(=O)O)cn3C2CC2)CC1`, the MTD at 672 h was > 80 mg/kg.

As for `CCCCCCC(=O)N1CCN(c2cc3c(cc2F)c(=O)c(C(=O)O)cn3C2CC2)CC1`, the MTD at 672 h is > 80 mg/kg.

Test system in another data set: not listed separately
Nature of the data set: Stability in phosphate buffer of pH 7.4 after 6 days. The format is physicochemical. Particulars: read-out: Stability. In outline:
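Compound dissolved at 1 mM in DMSO, diluted with phosphate buffer pH 7.4 to 1 mL, incubated sealed at 37 °C for 6 days. A t0 aliquot was held at 4 °C. HPLC with 280 nm detection and duplicate injections, with expected degradation products as references. Stability is taken as compound peak area over (compound + degradation product) peak area.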
Turning to `CCOC(=O)N1CCN(c2cc3c(cc2F)c(=O)c(C(=O)O)cn3C2CC2)CC1`, the remaining at 144 h came to 100%.

Regarding `CCCCCCC(=O)N1CCN(c2cc3c(cc2F)c(=O)c(C(=O)O)cn3C2CC2)CC1`, the remaining at 144 h was found to be 100%.

A further data set deals with A549. Nature of the data set: Antitumor activity against human A549 cells after 5 days by MTT assay. In kind it is functional, cell-based. Particulars: A549, 120 h. Put shortly: as §1
For the molecule `CCOC(=O)N1CCN(c2cc3c(cc2F)c(=O)c(C(=O)O)cn3C2CC2)CC1`, the pIC50 was < 3.00.

Molecule `CCCCCCCCCCCCCC(=O)N1CCN(c2cc3c(cc2F)c(=O)c(C(=O)O)cn3C2CC2)CC1` showed a pIC50 of 4.25.

Molecule `CC(C)(C)C(=O)N1CCN(c2cc3c(cc2F)c(=O)c(C(=O)O)cn3C2CC2)CC1` gave a pIC50 of 3.29. This pIC50 is 0.96 log units lower than that of the molecule before.

For the molecule `CCCC(=O)N1CCN(c2cc3c(cc2F)c(=O)c(C(=O)O)cn3C2CC2)CC1`, the pIC50 is 3.16. The pIC50 values of the last two molecules are within 0.2 log units of each other.

Turning to `CC(=O)OCC(=O)N1CCN(c2cc3c(cc2F)c(=O)c(C(=O)O)cn3C2CC2)CC1`, the pIC50 was 3.43. This pIC50 is 0.27 log units higher than that of the molecule before.

`CCCCCCCCCCCCCC(=O)OCC(=O)N1CCN(c2cc3c(cc2F)c(=O)c(C(=O)O)cn3C2CC2)CC1` had a pIC50 of 3.13.

As for `CCCCCCCCCCCC(=O)N1CCN(c2cc3c(cc2F)c(=O)c(C(=O)O)cn3C2CC2)CC1`, the negative logarithm of the IC50 (pIC50) was 5.15.

`CCCCC(=O)N1CCN(c2cc3c(cc2F)c(=O)c(C(=O)O)cn3C2CC2)CC1` had a pIC50 of 4.19.

Molecule `O=C(O)c1cn(C2CC2)c2cc(N3CCN(C(=O)Cc4ccccc4)CC3)c(F)cc2c1=O` had a negative logarithm of the IC50 (pIC50) of 4.54.

Take `CCCCCCC(=O)N1CCN(c2cc3c(cc2F)c(=O)c(C(=O)O)cn3C2CC2)CC1`: the negative-log IC50 (pIC50) was 3.09.

In the case of `CCCCCCCCC(=O)N1CCN(c2cc3c(cc2F)c(=O)c(C(=O)O)cn3C2CC2)CC1`, the pIC50 is 5.22.

In turn, `O=C(O)c1cn(C2CC2)c2cc(N3CCN(C(=O)CO)CC3)c(F)cc2c1=O` showed a negative-log IC50 (pIC50) of 3.34.

Molecule `CCCCCCCCCCOC(=O)N1CCN(c2cc3c(cc2F)c(=O)c(C(=O)O)cn3C2CC2)CC1` showed a pIC50 of 4.36.

In another data set the test system is MCF7. Nature of the data set: Antitumor activity against human MCF7 cells after 5 days by MTT assay. In kind it is functional, cell-based. Particulars: MCF7, 120 h. Put shortly: as §1
On to `CCOC(=O)N1CCN(c2cc3c(cc2F)c(=O)c(C(=O)O)cn3C2CC2)CC1`, for which the pIC50 was 3.34.

Turning to `CCCCCCCCCCCCCC(=O)N1CCN(c2cc3c(cc2F)c(=O)c(C(=O)O)cn3C2CC2)CC1`, the pIC50 was 4.02.

Turning to `CC(C)(C)C(=O)N1CCN(c2cc3c(cc2F)c(=O)c(C(=O)O)cn3C2CC2)CC1`, the pIC50 was 4.07.

Molecule `CCCC(=O)N1CCN(c2cc3c(cc2F)c(=O)c(C(=O)O)cn3C2CC2)CC1` showed a pIC50 of 3.76.

As to `CC(=O)OCC(=O)N1CCN(c2cc3c(cc2F)c(=O)c(C(=O)O)cn3C2CC2)CC1`, the pIC50 was 3.55. This pIC50 lies 0.21 log units lower than the previous one.

As to `CCCCCCCCCCCCCC(=O)OCC(=O)N1CCN(c2cc3c(cc2F)c(=O)c(C(=O)O)cn3C2CC2)CC1`, the pIC50 was 3.08.

`CCCCCCCCCCCC(=O)N1CCN(c2cc3c(cc2F)c(=O)c(C(=O)O)cn3C2CC2)CC1`: the pIC50 was 3.97.

Consider `CCCCC(=O)N1CCN(c2cc3c(cc2F)c(=O)c(C(=O)O)cn3C2CC2)CC1`, for which the pIC50 is 3.50.

`O=C(O)c1cn(C2CC2)c2cc(N3CCN(C(=O)Cc4ccccc4)CC3)c(F)cc2c1=O` showed a pIC50 of 4.49.

The molecule `CCCCCCC(=O)N1CCN(c2cc3c(cc2F)c(=O)c(C(=O)O)cn3C2CC2)CC1` had a negative-log IC50 (pIC50) of 3.12.

As to `CCCCCCCCC(=O)N1CCN(c2cc3c(cc2F)c(=O)c(C(=O)O)cn3C2CC2)CC1`, the pIC50 was 4.59. This pIC50 lies 1.47 log units higher than the previous one.

As to `O=C(O)c1cn(C2CC2)c2cc(N3CCN(C(=O)CO)CC3)c(F)cc2c1=O`, the pIC50 was 3.01.

As for `CCCCCCCCCCOC(=O)N1CCN(c2cc3c(cc2F)c(=O)c(C(=O)O)cn3C2CC2)CC1`, the pIC50 is 4.70. This pIC50 lies 1.69 log units higher than the previous one.

The next data set concerns LoVo. Nature of the data set: Antitumor activity against human LoVo cells after 5 days by MTT assay. In kind it is functional, cell-based. Particulars: 120 h. In outline: as §1
`CCOC(=O)N1CCN(c2cc3c(cc2F)c(=O)c(C(=O)O)cn3C2CC2)CC1` gave a negative logarithm of the IC50 (pIC50) of 3.57.

With `CCCCCCCCCCCCCC(=O)N1CCN(c2cc3c(cc2F)c(=O)c(C(=O)O)cn3C2CC2)CC1`, the pIC50 was 4.00.

The molecule `CC(C)(C)C(=O)N1CCN(c2cc3c(cc2F)c(=O)c(C(=O)O)cn3C2CC2)CC1` gave a pIC50 of 4.03.

On to `CCCC(=O)N1CCN(c2cc3c(cc2F)c(=O)c(C(=O)O)cn3C2CC2)CC1`, for which the pIC50 was 3.83.

`CC(=O)OCC(=O)N1CCN(c2cc3c(cc2F)c(=O)c(C(=O)O)cn3C2CC2)CC1` gave a negative logarithm of the IC50 (pIC50) of 3.57.

For `CCCCCCCCCCCCCC(=O)OCC(=O)N1CCN(c2cc3c(cc2F)c(=O)c(C(=O)O)cn3C2CC2)CC1`, the pIC50 was 3.12.

In turn, `CCCCCCCCCCCC(=O)N1CCN(c2cc3c(cc2F)c(=O)c(C(=O)O)cn3C2CC2)CC1` gave a pIC50 of 4.35.

The molecule `CCCCC(=O)N1CCN(c2cc3c(cc2F)c(=O)c(C(=O)O)cn3C2CC2)CC1` gave a pIC50 of 4.06.

In the case of `O=C(O)c1cn(C2CC2)c2cc(N3CCN(C(=O)Cc4ccccc4)CC3)c(F)cc2c1=O`, the pIC50 was 4.39.

`CCCCCCC(=O)N1CCN(c2cc3c(cc2F)c(=O)c(C(=O)O)cn3C2CC2)CC1`: the pIC50 was 3.10.

On to `CCCCCCCCC(=O)N1CCN(c2cc3c(cc2F)c(=O)c(C(=O)O)cn3C2CC2)CC1`, for which the pIC50 was 4.52.

Molecule `O=C(O)c1cn(C2CC2)c2cc(N3CCN(C(=O)CO)CC3)c(F)cc2c1=O` showed a pIC50 of 3.39.

Consider `CCCCCCCCCCOC(=O)N1CCN(c2cc3c(cc2F)c(=O)c(C(=O)O)cn3C2CC2)CC1`, for which the pIC50 is 4.49.

Test system in the next data set: not listed separately
Nature of the data set: Antitumor activity against human U373MG cells after 5 days by MTT assay. In kind it is functional, cell-based, U-373MG ATCC. To be noted: U373 MG, 120 h. Put shortly:
as §1
For the molecule `CCOC(=O)N1CCN(c2cc3c(cc2F)c(=O)c(C(=O)O)cn3C2CC2)CC1`, the negative-log IC50 (pIC50) is 3.64.

The molecule `CCCCCCCCCCCCCC(=O)N1CCN(c2cc3c(cc2F)c(=O)c(C(=O)O)cn3C2CC2)CC1` showed a negative logarithm of the IC50 (pIC50) of 3.69.

On to `CC(C)(C)C(=O)N1CCN(c2cc3c(cc2F)c(=O)c(C(=O)O)cn3C2CC2)CC1`, for which the pIC50 was 4.17. Against the preceding molecule, the pIC50 is 0.48 log units higher.

Turning to `CCCC(=O)N1CCN(c2cc3c(cc2F)c(=O)c(C(=O)O)cn3C2CC2)CC1`, the pIC50 is 3.98. This pIC50 and that of the molecule before are within 0.2 log units of each other.

Molecule `CC(=O)OCC(=O)N1CCN(c2cc3c(cc2F)c(=O)c(C(=O)O)cn3C2CC2)CC1` showed a pIC50 of 4.00. The pIC50 values of the last two molecules are within 0.2 log units of each other.

Take `CCCCCCCCCCCCCC(=O)OCC(=O)N1CCN(c2cc3c(cc2F)c(=O)c(C(=O)O)cn3C2CC2)CC1`: the pIC50 is 3.13.

Molecule `CCCCCCCCCCCC(=O)N1CCN(c2cc3c(cc2F)c(=O)c(C(=O)O)cn3C2CC2)CC1` gave a pIC50 of 4.74. Against the preceding molecule, the pIC50 is 1.61 log units higher.

The molecule `CCCCC(=O)N1CCN(c2cc3c(cc2F)c(=O)c(C(=O)O)cn3C2CC2)CC1` showed a pIC50 of 4.07.

The molecule `O=C(O)c1cn(C2CC2)c2cc(N3CCN(C(=O)Cc4ccccc4)CC3)c(F)cc2c1=O` gave a negative-log IC50 (pIC50) of 4.47.

In turn, `CCCCCCC(=O)N1CCN(c2cc3c(cc2F)c(=O)c(C(=O)O)cn3C2CC2)CC1` had a pIC50 of 3.14.

For the molecule `CCCCCCCCC(=O)N1CCN(c2cc3c(cc2F)c(=O)c(C(=O)O)cn3C2CC2)CC1`, the negative logarithm of the IC50 (pIC50) is 4.62.

As for `O=C(O)c1cn(C2CC2)c2cc(N3CCN(C(=O)CO)CC3)c(F)cc2c1=O`, the pIC50 was 3.53.

The molecule `CCCCCCCCCCOC(=O)N1CCN(c2cc3c(cc2F)c(=O)c(C(=O)O)cn3C2CC2)CC1` gave a pIC50 of 3.40.
